Bioassay records as filed in PubChem.
FXN GAA850 act: FXN promoter activators, primary screen, cell-based, luciferase luminescence, HEK293 lucGAA850 | HEK293 lucGAA850 FXN promoter luciferase reporter, 24 h; percent of 10 µM SAHA response | activation, % at 6 µM | 360,000 compounds, 0.56% hits | AID 540364, 2011;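 active = activation above the average of all compounds screened plus 3 SD, cutoff fixed separately per campaign, cut at about 7.5% in these data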;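 also: 0% = DMSO wells and 100% = 10 µM SAHA wells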
JMJD2C inh: inhibitors of GASC-1 histone demethylase, primary screen, biochemical, fluorescence, DELFIA europium | Lysine-specific demethylase 4C (Homo sapiens), Q9H3R0 | GST-JMJD2C(1-420) H3K9me3 demethylation | inhibition, % at 2.35 µM | 330,000 compounds, 0.069% hits | AID 2099, 2009;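 active = more than half of a compound's replicate wells show inhibition beyond 50%, single wells judged on their own value; inconclusive = some, but no more than half, of replicates pass 50% inhibition; inactive = no replicate passes 50% inhibition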;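 also: signal counts dimethyl H3K9 product captured on neutravidin plate; 0% = median of DMSO wells and 100% = 0.3 times that DMSO median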
Target sequence (Q9H3R0 1-420 limits assumed): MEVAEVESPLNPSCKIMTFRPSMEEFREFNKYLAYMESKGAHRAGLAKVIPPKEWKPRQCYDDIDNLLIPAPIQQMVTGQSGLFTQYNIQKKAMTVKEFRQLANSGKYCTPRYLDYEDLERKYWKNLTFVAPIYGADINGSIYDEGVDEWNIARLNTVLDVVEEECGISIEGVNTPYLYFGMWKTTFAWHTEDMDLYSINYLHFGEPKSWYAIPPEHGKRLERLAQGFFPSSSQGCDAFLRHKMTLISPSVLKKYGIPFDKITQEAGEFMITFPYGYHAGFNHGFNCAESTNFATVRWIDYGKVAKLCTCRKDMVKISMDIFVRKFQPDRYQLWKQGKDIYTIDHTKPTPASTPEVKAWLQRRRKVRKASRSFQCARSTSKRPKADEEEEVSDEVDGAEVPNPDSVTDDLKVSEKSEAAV
AHR activator: AHR activators, primary screen, cell-based, luminescence, luciferase reporter, human | Aryl hydrocarbon receptor (Homo sapiens), P35869 | AHR-responsive luciferase reporter cells | activation, % at 5 µM | 320,000 compounds, 2.5% hits | AID 2796, 2010; in the data active = activation above about 47%;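 also: 0% = vehicle wells and 100% = reference agonist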
SR-BI DiI-HDL act: activators of SR-BI mediated DiI-HDL uptake, primary screen, ldlA[mSR-BI] CHO cells, DiI fluorescence. 3 h; 100 = double the neutral-control signal. activation, % at 12.5 µM. 320,000 compounds, 0.096% hits;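 active = mean replicate activation of at least 60% and every replicate at or above 60%; inconclusive = mean or all-replicate condition met, but not both; inactive = mean below 60% and not all replicates reaching 60%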;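 also: 0% = median plate neutral-control signal and 100% = twice that signal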
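System: LDL receptor-deficient CHO ldlA cells overexpressing murine SR-BI | Timing: 3 h uptake period with compound, 37 °C | Medium: HEPES-buffered (25 mM, pH 7.4) F12 plus 0.5% BSA | Dosing: Single-point compound dose | Signal: Bottom-read fluorescence, 550/595 nm | Read-out: Retained DiI signal reflecting DiI-HDL uptake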
SR-BI HDL uptake: inhibitors of SR-BI mediated HDL lipid uptake, primary screen, ldlA[mSR-BI] cells, fluorescence, single point; Scavenger receptor class B member 1 (Mus musculus), Q61009; ldlA[mSR-BI] CHO cells, DiI-HDL uptake fluorescence, 3 h; inhibition, % at 12.5 µM; 320,000 compounds, 0.96% hits; AID 488896, 2010;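 active = mean replicate inhibition of at least 70% and a set share of replicates each scoring 70 or more; inconclusive = meets just one of the two criteria; inactive = fails both criteria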;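 also: 0% = median of neutral control wells and 100% = median of positive control wells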
GAA30 FXN cntr: GAA30 FXN promoter activators, confirmation, counter-screen for GAA850 frataxin promoter activator project, cell-based, luminescence, HEK293, lucGAA30, triplicate | shares compounds with FXN GAA850 act | HEK293 lucGAA30 FXN promoter luciferase, 24 h; DMSO = 0%, 5 µM ipriflavone = 100% | activation, % at 6 µM | 1,900 compounds, 66% hits | AID 588350, 2011;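 active = mean activation above the mean of solvent-only control wells plus 3 SD, cut at about 22% in these data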;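 also: counterscreen of GAA850 promoter hits where activity marks nonselective or luminescence artifacts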
GAA850 confirm: FXN GAA850 promoter activators in reporter cells, confirmation, cell-based, luminescence, HEK293 lucGAA850, triplicate | shares compounds with FXN GAA850 act | HEK293 lucGAA850 FXN promoter luciferase reporter, 24 h; 100% = activation by SAHA | activation, % at 6 µM | 1,900 compounds, 86% hits | AID 588351, 2011;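 active = mean activation above a set limit taken from the primary screen, cut at about 8% in these data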;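 also: 0% = DMSO wells and 100% = 10 µM SAHA wells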
An asterisk follows results filed as active; i = inactive; u = inconclusive; x = not tested or not shown. Shown are actives, neighbours in structure and some others; about 3.7% of the full set was active somewhere.

SMILES	FXN GAA850 act	JMJD2C inh	AHR activator	SR-BI DiI-HDL act	SR-BI HDL uptake	GAA30 FXN cntr	GAA850 confirm
CC(C)c1ccc2[nH]c(O)c(N=NC(=S)NCCc3ccccc3)c2c1	2	17	39	-16	16	x	x
CCOC(=O)c1cnc2c(ccc3ccccc32)c1NCCN(C)C	8.4*	43	-1	-23	23	23*	17*
O=C(Cn1ncc(Cl)c(Cl)c1=O)N1CCOCC1	9.3*	u	2	25	-25	11	7
Cc1ccc(-c2noc(C3CCCN(C(=O)c4ccccc4)C3)n2)o1 (stereo not given)	7.7*	46	4	16	-16	107*	30*
COc1c2ccoc2c(OC[C@@H](OC(C)=O)C(C)(C)O)c2oc(=O)ccc12	-3	-9	41	9	-9	x	x
Cc1cc(O)c(NC(=O)c2cccc([N+](=O)[O-])c2)cc1C	7.6*	7	15	-40	40	91*	31*
O=CN1Cc2ccccc2-c2ccccc2C1	0	-4	x	-33	33	x	x
Cc1ccc(S(=O)(=O)N2CCN(S(=O)(=O)c3ccc(C)cc3)C2c2ccccc2)cc1	8.3*	0	3	11	-11	5	7
Cc1c(C2(O)CCCCC2)[nH]c2ncccc12	1	-2	-4	5	-5	x	x
Nc1ncc(Br)cc1S(=O)(=O)NCCC(=O)NC1CCCCC1	-2	3	0	18	-18	x	x
O=[N+]([O-])c1cccc2c(N3CCCC3)ccnc12	-2	9	28	0	0	x	x
COc1ccc(/C=C/C(=O)Oc2ccc(/C=N\NC(=O)c3ccc(F)cc3)cc2)cc1	1	-7	2	6	-6	x	x
CC(=O)C[C@H](O)CC(=O)[C@H]1OC(=O)CCCCCCCCc2ccccc21	1	x	-2	10	-10	x	x
CN(C)S(=O)(=O)c1ccc2c(c1)c(=O)c(C(=O)N1CCOCC1)cn2C	9.8*	5	6	8	-8	21	13*
O=C(NCc1ccncc1)Nc1cccc(Cl)c1	0	4	38	2	-2	x	x
O=C(CN1C(=O)c2ccccc2S1(=O)=O)Nc1ccc(S(=O)(=O)N2CCCCCC2)cc1	0	11	0	7	-7	x	x
O=C(CSc1n[nH]c(=O)n1C1CC1)Nc1cc(Cl)ccc1Oc1ccccc1	7	1	4	-31	31	x	x
CCn1c(SCC(=O)NNC(=O)c2ccccc2)nnc1-c1ccncc1	-4	2	1	11	-11	x	x
Cc1ccc(-n2ncc3c(N4CCCC4)ncnc32)c(C)c1	7.6*	-2	7	2	-2	72*	24*
CC1=CC(C)=Nc2ccccc2N1	7.9*	4	11	20	-20	79*	18*
Cc1cccc(OCc2n[nH]c(=S)n2Cc2ccccc2)c1	1	2	2	15	-15	x	x
COC(=O)[C@@]1(C)[C@H]2C(=O)N(Cc3ccccc3)C(=O)[C@H]2[C@H]2CN=C(SCc3ccccc3)N21	16*	x	x	-6	6	33*	16*
CCOC(=O)C(Cc1ccccc1)NC(=O)CCc1nnc2ccc(N3CCCC3)nn12 (stereo not given)	0	15	-1	11	-11	x	x
Cc1cccc(/C=C/C(=O)c2ccc([N+](=O)[O-])o2)c1	11*	2	1	11	-11	-113	-34
Cc1sc2nc(CSC(C)C(=O)N(C)CC(=O)Nc3ccccc3C(F)(F)F)[nH]c(=O)c2c1C (stereo not given)	1	6	3	-12	12	x	x
SMILES	FXN GAA850 act	JMJD2C inh	AHR activator	SR-BI DiI-HDL act	SR-BI HDL uptake	GAA30 FXN cntr	GAA850 confirm
Cc1cc(C(=O)N/N=C/c2ccc(Cl)c([N+](=O)[O-])c2)c(C)n1-c1ccc(F)cc1	9.1*	-5	13	1	-1	-3	12*
Cc1ccc(C(=O)NCc2ccc3c(c2)OCO3)cc1Cl	4	17	20	1	-1	x	x
Cc1ccccc1NS(=O)(=O)c1ccc(NC(=O)N2CCCCC2)cc1	3	7	5	-17	17	x	x
ON=C1CCC2CCCCC2C1 (stereo not given)	1	x	x	x	x	x	x
Cn1c2ccccc2c(=O)c2cc(NCCCN3CCOCC3)ccc21	17*	7	16	5	-5	143*	58*
O=C1Cc2c([nH]c3ccc(Br)cc23)-c2ccccc2N1	68*	x	x	-41	41	167*	201*
Cc1nn2c(nc(N3CCCCC3)c3ccccc32)c1C=O	9.5*	26	0	-15	15	-3	12*
O=c1[nH]nc(CNc2ccc(OC(F)(F)F)cc2)c2ccccc12	9.0*	1	3	1	-1	40*	20*
Cc1ccc(NC(=O)c2sc3ccccc3c2Cl)nc1	8.4*	7	7	0	0	105*	16*
O/N=C(/CCc1ccccc1)c1ccc2c(c1)OCCO2	8.0*	-35	10	-28	28	117*	33*
Cn1c(CC(O)c2nc3ccccc3n2C)nc2ccccc21 (stereo not given)	0	x	x	x	x	x	x
